Most compounds without a hit are left out; they make up all but 4.1% or so of the library.
KCNQ1 inh – blocks the human KCNQ1 potassium channel | B-score at 10 µM | AID 2642 | hit rate 1.3% among 310,000 | CHO-K1 KCNQ1, FluxOR thallium flux fluorescence; stronger effect = higher value;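 active means compounds whose thallium flux B-score, printed positive for inhibition, exceeds three library SD while starting fluorescence stays within three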;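 further: channel opened by potassium depolarization with thallium stimulus after 20 min compound exposure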
KCNQ1 act – potentiators or activators of human KCNQ1 potassium channel | CHO-K1 KCNQ1, thallium flux FluxOR fluorescence; stronger effect = higher value | B-score at 10 µM | hit rate 0.35% among 310,000 | AID 2648;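 active means fluorescence ratio B-score, a plate-corrected score, at least three library SD, with initial intensity B-score within 5 SD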
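Assay system: CHO-K1 cells stably expressing KCNQ1; Medium: assay buffer with matched DMSO; Also added: K+/Tl+ depolarizing stimulus; Dosing: single dose; Timing: dye 90 min, compound 20 min, room temperature; Measured by: kinetic FluxOR thallium fluorescence, 10-s 1-Hz baseline, 110-s post-stimulus read; Read-out: peak-minus-minimum fluorescence over initial fluorescence, negative-control normalized, B-scored.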
hERG rescue – compounds protecting human hERG from proarrhythmic drug block | Q12809 | CHO-hERG, FluxOR thallium flux, dofetilide IC70 present | activation (rescue from dofetilide block), less the hit threshold, % at 10 µM | hit rate 0.51% among 310,000 | AID 1511;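 active means activation above the mean of controls blocked by dofetilide plus 5 SD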;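 further: thallium influx through hERG after potassium depolarization seen as dye fluorescence rise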
KCC2 mod – modulators of human KCC2 chloride dependent transport. B-score of Tl+ flux slope (higher = more flux/activation; lower = inhibition) at 10 µM. KCC2 cells, thallium flux FluoZin-2 fluorescence. hit rate 2.2% among 190,000;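 active means thallium flux slope and its plate-corrected score both differing from the plate sample mean at a set confidence after two filtering rounds, in either direction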;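 further: slope of fluorescence scaled to starting intensity during 10 to 20 s after thallium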
KCNK9 block – human KCNK9 channel inhibition | Q9NPC2 | HEK293 KCNK9, FluxOR thallium flux fluorescence; stronger effect = lower value | B-score at 10 µM | hit rate 1.2% among 310,000 | AID 488922;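 active means ratio B-score over 3 SD below the library mean, with starting fluorescence within 5 SD of its mean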;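 further: negative B-score means less thallium flux so channel inhibition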
KCNK3 block – human KCNK3 channel inhibition, primary screen; hit rate 0.84% among 340,000; B-score at 10 µM; O14649; CHO-KCNK3 thallium flux, FluxOR fluorescence; stronger effect = lower value; AID 602410;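 active means B-score under library mean minus 4 SD, starting fluorescence ratio at most library mean plus 5 SD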;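 further: more negative B-score means stronger inhibition of thallium flux through KCNK3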
Target sequence (O14649 whole entry, looked up): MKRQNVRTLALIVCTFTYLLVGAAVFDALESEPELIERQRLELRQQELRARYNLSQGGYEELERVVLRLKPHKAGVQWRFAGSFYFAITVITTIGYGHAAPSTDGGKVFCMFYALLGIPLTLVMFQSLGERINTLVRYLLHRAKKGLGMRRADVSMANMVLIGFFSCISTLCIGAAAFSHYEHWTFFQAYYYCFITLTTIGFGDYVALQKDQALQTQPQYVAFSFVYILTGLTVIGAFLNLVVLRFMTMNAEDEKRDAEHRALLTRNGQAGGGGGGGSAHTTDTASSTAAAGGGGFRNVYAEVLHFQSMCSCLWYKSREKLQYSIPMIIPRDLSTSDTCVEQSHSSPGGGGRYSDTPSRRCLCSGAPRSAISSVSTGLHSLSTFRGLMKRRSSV
The depositor's hits bear a star; i = inactive; nt = no result shown.

SMILES | KCNQ1 inh | KCNQ1 act | hERG rescue | KCC2 mod | KCNK9 block | KCNK3 block
c1ccc(Cc2nnc(-c3ccccc3)o2)cc1 | i | i | -5.0 | 14* | i | i
CC(=O)Nc1sc(-c2ccccc2)nc1-c1ccccc1 | i | i | -6.3 | 0.0464 | i | i
CC(C)NC1(C#N)CCN(Cc2ccccc2)CC1 | nt | nt | nt | nt | nt | i
Cc1ccc(C2=CSC3=NS(=O)(=O)CCN23)cc1 | i | 9* | 0.9 | -0.445 | i | i
NC(=O)c1ccsc1NC(=O)CCS(=O)(=O)c1ccc(F)cc1 | i | i | -16.9 | nt | i | i
O=C(NNS(=O)(=O)c1ccc([N+](=O)[O-])cc1)c1ccc2ccccc2c1O | 7* | i | -26.0 | nt | i | i
CC1CCN(C(=O)CSc2nnc3ccc(-c4cccnc4)nn23)CC1 | i | i | -11.6 | nt | i | i
O=C(CCNC(=O)c1ccccc1Cl)Nc1nc(-c2ccccc2Cl)cs1 | i | i | -6.0 | -2.1 | i | i
COc1ccc(OC)c(S(=O)(=O)Nc2ccc3c(c2)N(C(C)=O)CCC3)c1 | i | 13* | -10.5 | nt | i | i
Cc1ccc(C2C(/C=C3/SC(=S)NC3=O)=C(c3cccs3)Oc3ccccc32)cc1 (stereo not given) | i | 8* | -6.7 | 2.46 | i | i
CCOc1ccc(/C=C/C2=Cc3c(sc(NC(=O)CSc4n[nH]c(N)n4)c3C#N)C(C)(C)C2)cc1 | i | i | -16.2 | 0.55 | i | -8.8*
COc1ccc(NC(=O)N(C)C[C@H]2Oc3c(NC(=O)Cc4ccccc4)cccc3C(=O)N([C@H](C)CO)C[C@@H]2C)cc1 | nt | nt | nt | nt | nt | i
CCOc1ccc(Nc2ccc([N+](=O)[O-])c3nonc23)cc1 | 7* | i | -7.2 | nt | i | i
CC(C)C[C@H]1C(=O)N2CCC[C@H]2[C@]2(O)O[C@](NC(=O)[C@@H]3C=C4c5cccc6[nH]c(Br)c(c56)CC4N(C)C3)(C(C)C)C(=O)N12 (stereo not given in full) | 6* | i | -9.6 | -0.684 | i | i
CCOC(=O)C1C2C=CC(CC2)N1c1ccccc1 (stereo not given) | i | i | -8.3 | nt | i | i
Cn1c(=O)nc2n(Cc3ccccc3)c3ccccc3cc-2c1=O | i | 8* | -5.0 | -0.227 | i | i
Cc1ccc(S(=O)(=O)/N=C(/NC(=S)Nc2ccccc2)c2ccccc2)cc1 | i | i | -2.8 | 7.21 | i | i
Cc1ccc(S(=O)(=O)N(C)C)cc1NC(=S)Nc1cccc2ccccc12 | i | i | -5.1 | nt | -7.13* | i
C/C(=N\NC(=O)c1ccc(Cn2cc(Br)cn2)o1)c1ccc(NC(=O)c2ccoc2C)cc1 | 10* | i | -7.3 | nt | i | i
CCN(CC(=O)Nc1ccc(NC(C)=O)cc1)C(=O)c1ccc(N(C)S(=O)(=O)c2ccc(C)cc2)cc1 | nt | nt | nt | nt | nt | i
CC(C)N1CCc2c(sc(NC(=O)c3ccc(S(=O)(=O)N4CCc5ccccc54)cc3)c2C(N)=O)C1 | 17* | i | -25.5 | 0.56 | i | i
Cn1c(O)c(N=Nc2nc(-c3ccccc3)cs2)c2ccccc21 | i | 60* | 35.0* | 51.7* | i | i
CN(C1CCCCC1)S(=O)(=O)c1cccc(C#N)c1 | i | i | -3.8 | -0.889 | i | i
COC(=O)C(Cc1ccccc1)NC(=O)CNC(=O)c1ccc(Br)cc1 (stereo not given) | i | i | -4.9 | nt | -7.1* | i
CCCOc1ccc(Cl)cc1/C=C1/C(=O)ON=C1C | i | i | -3.8 | nt | i | i
SMILES | KCNQ1 inh | KCNQ1 act | hERG rescue | KCC2 mod | KCNK9 block | KCNK3 block
O=[N+]([O-])c1cc(-c2nnc(Nc3ccccc3)c3ccccc23)ccc1N1CCOCC1 | i | i | -3.3 | -0.217 | i | i
COc1ccc(/C=C2\N=C(SC)NC2=O)cc1 | i | i | -5.4 | 16.2* | i | i
S=C1N(c2ccccc2)C(c2ccccc2)N2CCCN12 (stereo not given) | i | 8* | -7.0 | 0.283 | i | i
O=S(=O)(Nc1ccccc1)c1ccc(-c2cnc(C3CC3)o2)cc1 | i | i | -7.1 | nt | i | i
O=C(NC1CCc2ccccc21)c1cc(COc2cncc(Cl)c2)on1 (stereo not given) | i | i | -10.8 | nt | i | i
CC(C)(C)S(=O)N1Cc2cc(CO)ccc2[C@@H]1CCO (stereo not given in full) | nt | nt | nt | nt | nt | i
CC(C)c1ccc(/C=C/C(=O)NC(=S)Nc2ccc(CN3CCOCC3)cc2)cc1 | 9* | i | -17.1 | 0.731 | i | i
COc1cc(NCC(=O)Nc2cccc(S(=O)(=O)N3CCCCC3)c2)cc(OC)c1OC | nt | nt | nt | nt | nt | i
COCc1ccc(C(=O)N2CCCC(C(=O)c3cccc(C(F)(F)F)c3)C2)o1 (stereo not given) | i | i | -10.6 | -0.892 | i | i
Cc1c(N(C)S(=O)(=O)c2cccc(C(=O)NC(C)C)c2)c(=O)n(-c2ccccc2)n1C | i | i | -7.8 | nt | i | i
CCOC(=O)c1ccc(N2C(=O)c3n[nH]c(C)c3C2c2ccc(O)cc2)cc1 (stereo not given) | i | i | -5.8 | -0.731 | -7.07* | i
COC(=O)c1cccc(NC(=S)NCc2ccc(F)cc2)c1 | i | i | -3.3 | -0.74 | i | i
Cc1ccc(C)c(SCC(=O)NC(=O)NC2CCCC2)c1 | nt | nt | nt | nt | nt | i
COc1ccc(N2CCN(CC(O)COc3ccccc3[N+](=O)[O-])CC2)cc1 (stereo not given) | i | i | -9.2 | -0.879 | i | i
COc1ccc(C=CC(=O)c2ccc(OC)c(OC)c2O)cc1OC | nt | nt | nt | nt | nt | i
CN(N=Nc1cccc([N+](=O)[O-])c1)c1ccccc1 | i | i | -2.8 | nt | -6.68* | i
O=C1CN(C(=O)CSc2nc3cc(Cl)ccc3c(=O)n2Cc2ccccc2)c2ccccc2N1 | i | i | -1.1 | 24.4* | i | i
Cc1cccc(-n2cc(-c3ccccc3)c3c(=O)[nH]cnc32)c1 | i | i | -14.0 | 0.0143 | -7.16* | i
COc1ccc(OCCN(C)C(=O)c2cccc(S(=O)(=O)N(C)c3ccccc3)c2)cc1 | nt | nt | nt | nt | nt | i
CC12CC3CC(C)(C1)CC(C(=O)NC(=S)N1CCCCC1)(C3)C2 | i | i | -0.7 | 10.5* | i | i
CC12c3ccccc3C(c3ccccc31)C1C(=O)N(c3cccnc3)C(=O)C12 (stereo not given) | i | i | -7.9 | 0.0145 | -7.56* | i
CCOc1ccc(Br)cc1S(=O)(=O)Nc1ccc(NC(=O)c2ccccc2C)cc1 | i | i | -11.1 | 0.071 | -7.38* | i
CC(C)CCN1C(=O)c2ccc(C(=O)Nc3ccc(Br)cc3C(=O)O)cc2C1=O | 6* | i | -2.0 | nt | i | i

From PubChem BioAssay
